The AUC is the area under the concentration-time curve, a measure of exposure. A lower AUC goes with low exposure. The AUC(0-inf) is total exposure, with the tail of the curve extrapolated. Lower therefore signals low exposure.

Calls of active or inactive are those of the source. The calls are words filed in the database; no cut-off is given here.

The record followed here is ChEMBL document CHEMBL4261600 (Eur J Med Chem, 2018).

Series [1] concerns the target 5'-AMP-activated protein kinase catalytic subunit alpha-1 (Homo sapiens) (UniProt Q13131). Nature of the series: Binding affinity to wild-type human partial length AMPK alpha1 (M1 to E306 residues) expressed in bacterial expression system assessed as remaining unbound target protein level at 1000 nM by Kinomescan method relative to control. The method, boiled down:
(§1)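 KINOMEscan competition binding profile across a panel of 468 kinases and mutants, with the inhibitor tested at a single concentration of 1 μM. Binding is reported as percent of control, meaning signal relative to a DMSO control.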

Series [2] concerns the target Calcium/calmodulin-dependent protein kinase type 1G (Homo sapiens) (UniProt Q96NX5). Nature of the series: Binding affinity to wild-type human partial length CAMK1G (M1 to A342 residues) expressed in bacterial expression system assessed as remaining unbound target protein level at 1000 nM by Kinomescan method relative to control. In a few lines: as §1
Series [3] addresses Serine/threonine-protein kinase PAK 2 (Homo sapiens) (UniProt Q13177). Nature of the series: Binding affinity to wild-type human partial length PAK2 (P151 to R525 residues) expressed in bacterial expression system assessed as remaining unbound target protein level at 1000 nM by Kinomescan method relative to control.
Series [4] deals with Activin receptor type-1 (Homo sapiens) (UniProt Q04771). Nature of the series: Binding affinity to wild-type human ACVR1 (C188 to C509 residues) expressed in bacterial expression system assessed as remaining unbound target protein level at 1000 nM by Kinomescan method relative to control. In a few lines: (§2)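 KINOMEscan competitive binding profile at 1 μM inhibitor. Remaining target binding reported as percent of DMSO control.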
Activin receptor type-1 (Homo sapiens), sequence (Q04771 whole entry, the tested form may be a part): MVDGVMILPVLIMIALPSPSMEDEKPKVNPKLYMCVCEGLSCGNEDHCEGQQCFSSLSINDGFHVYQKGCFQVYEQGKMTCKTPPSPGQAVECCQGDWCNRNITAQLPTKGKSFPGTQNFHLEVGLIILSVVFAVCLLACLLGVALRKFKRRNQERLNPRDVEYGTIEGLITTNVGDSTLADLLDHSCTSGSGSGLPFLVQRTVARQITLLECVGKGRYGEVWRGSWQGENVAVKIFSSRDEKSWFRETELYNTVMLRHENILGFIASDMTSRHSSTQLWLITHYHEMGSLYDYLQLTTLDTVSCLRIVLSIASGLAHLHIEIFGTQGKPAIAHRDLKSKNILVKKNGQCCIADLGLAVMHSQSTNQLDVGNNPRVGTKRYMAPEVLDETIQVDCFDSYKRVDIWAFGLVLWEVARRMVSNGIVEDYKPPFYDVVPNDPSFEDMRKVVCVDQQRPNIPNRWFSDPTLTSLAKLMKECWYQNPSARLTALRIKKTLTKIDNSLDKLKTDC

Series [5] concerns Canis familiaris. Nature of the series: AUC (0 to infinity) in beagle dog at 2 mg/kg, iv by LC-MS/MS analysis. The series is classed as ADME, organism-based, Canis lupus familiaris. Set-up: dose 2 mg/kg, route intravenous, time infinity. Particulars: in vivo. In a few lines: (§3)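 Non-compartmental PK. Male SD rats 190-210 g, mice and beagle dogs acclimatized one week, fasted 12 h with water, split into iv and po groups (mice 48, rats 6, dogs 6). iv 3/3/2 mg/kg (mice/rats/dogs); po 10/20/10 mg/kg; vehicle DMSO in 5% glucose water. Blood at 2 or 5 to 720 min; plasma protein-precipitated with methanol, caffeine internal standard, LC-MS/MS.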

The target in series [6] is MAP kinase-activated protein kinase 5 (Homo sapiens) (UniProt Q8IW41). Nature of the series: Binding affinity to wild-type human partial length MAPKAPK5 (M1 to D322 residues) expressed in mammalian expression system assessed as remaining unbound target protein level at 1000 nM by Kinomescan method relative to control. In a few lines:
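KINOMEscan binding panel of 468 kinases/mutants. Inhibitor was tested at a single concentration of 1 μM. Binding is reported as percent of control, defined relative to a DMSO control.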

For series [7], the target named is Cyclin-dependent kinase 7 (Homo sapiens) (UniProt P50613). Nature of the series: Binding affinity to wild-type human full length CDK7 (M1 to L344 residues) expressed in mammalian expression system assessed as remaining unbound target protein level at 1000 nM by Kinomescan method relative to control. In a few lines: as §2
The target of series [8] is Phosphatidylinositol 4,5-bisphosphate 3-kinase catalytic subunit gamma isoform (Homo sapiens) (UniProt P48736). Nature of the series: Binding affinity to wild-type human partial length PIK3CG (S144 to A1102 residues) expressed in mammalian expression system assessed as remaining unbound target protein level at 1000 nM by Kinomescan method relative to control.
Phosphatidylinositol 4,5-bisphosphate 3-kinase catalytic subunit gamma isoform (Homo sapiens), sequence (P48736 whole entry, looked up, the tested form may be a part, canonical isoform): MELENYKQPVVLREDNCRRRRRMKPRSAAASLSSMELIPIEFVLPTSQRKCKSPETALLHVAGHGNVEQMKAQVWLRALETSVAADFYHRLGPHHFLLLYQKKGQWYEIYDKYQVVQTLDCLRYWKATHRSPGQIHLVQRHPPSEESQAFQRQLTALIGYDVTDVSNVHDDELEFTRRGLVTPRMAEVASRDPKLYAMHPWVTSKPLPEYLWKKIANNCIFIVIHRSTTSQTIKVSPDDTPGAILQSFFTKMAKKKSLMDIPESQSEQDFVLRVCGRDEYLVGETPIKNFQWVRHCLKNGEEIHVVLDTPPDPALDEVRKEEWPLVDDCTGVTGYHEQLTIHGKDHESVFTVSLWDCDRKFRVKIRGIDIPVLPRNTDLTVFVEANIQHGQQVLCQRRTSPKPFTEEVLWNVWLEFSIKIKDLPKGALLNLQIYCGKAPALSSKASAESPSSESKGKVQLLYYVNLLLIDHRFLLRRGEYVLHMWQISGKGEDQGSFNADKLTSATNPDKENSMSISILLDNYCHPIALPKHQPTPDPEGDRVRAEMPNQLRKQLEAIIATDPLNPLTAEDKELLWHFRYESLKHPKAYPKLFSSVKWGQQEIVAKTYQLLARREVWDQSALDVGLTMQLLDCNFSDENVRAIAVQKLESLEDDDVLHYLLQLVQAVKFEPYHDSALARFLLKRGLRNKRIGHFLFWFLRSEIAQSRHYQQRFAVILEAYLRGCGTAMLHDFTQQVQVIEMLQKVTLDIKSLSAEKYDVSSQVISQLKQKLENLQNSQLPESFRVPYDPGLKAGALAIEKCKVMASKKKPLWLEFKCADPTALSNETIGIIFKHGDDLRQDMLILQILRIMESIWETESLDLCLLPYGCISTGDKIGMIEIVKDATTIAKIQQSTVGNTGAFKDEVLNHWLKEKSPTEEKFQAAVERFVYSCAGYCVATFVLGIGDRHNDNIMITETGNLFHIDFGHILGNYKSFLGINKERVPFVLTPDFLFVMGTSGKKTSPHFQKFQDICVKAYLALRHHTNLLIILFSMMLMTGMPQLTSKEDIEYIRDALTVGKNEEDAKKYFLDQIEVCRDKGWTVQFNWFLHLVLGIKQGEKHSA
Series [9] deals with Phosphatidylinositol 4,5-bisphosphate 3-kinase catalytic subunit alpha isoform (Homo sapiens), P42336 [E545A]. Nature of the series: Binding affinity to human partial length PIK3CA E545A mutant (R108 to N1068 residues) expressed in mammalian expression system assessed as remaining unbound target protein level at 1000 nM by Kinomescan method relative to control. In a few lines: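 KINOMEscan competition-binding profiling across the panel of 468 kinases and mutants, with inhibitor tested at 1 μM. Binding is expressed as percent of control, with DMSO as the reference control.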
Phosphatidylinositol 4,5-bisphosphate 3-kinase catalytic subunit alpha isoform (Homo sapiens), P42336 [E545A], sequence (P42336 whole entry E545A, the tested form may be a part, canonical isoform): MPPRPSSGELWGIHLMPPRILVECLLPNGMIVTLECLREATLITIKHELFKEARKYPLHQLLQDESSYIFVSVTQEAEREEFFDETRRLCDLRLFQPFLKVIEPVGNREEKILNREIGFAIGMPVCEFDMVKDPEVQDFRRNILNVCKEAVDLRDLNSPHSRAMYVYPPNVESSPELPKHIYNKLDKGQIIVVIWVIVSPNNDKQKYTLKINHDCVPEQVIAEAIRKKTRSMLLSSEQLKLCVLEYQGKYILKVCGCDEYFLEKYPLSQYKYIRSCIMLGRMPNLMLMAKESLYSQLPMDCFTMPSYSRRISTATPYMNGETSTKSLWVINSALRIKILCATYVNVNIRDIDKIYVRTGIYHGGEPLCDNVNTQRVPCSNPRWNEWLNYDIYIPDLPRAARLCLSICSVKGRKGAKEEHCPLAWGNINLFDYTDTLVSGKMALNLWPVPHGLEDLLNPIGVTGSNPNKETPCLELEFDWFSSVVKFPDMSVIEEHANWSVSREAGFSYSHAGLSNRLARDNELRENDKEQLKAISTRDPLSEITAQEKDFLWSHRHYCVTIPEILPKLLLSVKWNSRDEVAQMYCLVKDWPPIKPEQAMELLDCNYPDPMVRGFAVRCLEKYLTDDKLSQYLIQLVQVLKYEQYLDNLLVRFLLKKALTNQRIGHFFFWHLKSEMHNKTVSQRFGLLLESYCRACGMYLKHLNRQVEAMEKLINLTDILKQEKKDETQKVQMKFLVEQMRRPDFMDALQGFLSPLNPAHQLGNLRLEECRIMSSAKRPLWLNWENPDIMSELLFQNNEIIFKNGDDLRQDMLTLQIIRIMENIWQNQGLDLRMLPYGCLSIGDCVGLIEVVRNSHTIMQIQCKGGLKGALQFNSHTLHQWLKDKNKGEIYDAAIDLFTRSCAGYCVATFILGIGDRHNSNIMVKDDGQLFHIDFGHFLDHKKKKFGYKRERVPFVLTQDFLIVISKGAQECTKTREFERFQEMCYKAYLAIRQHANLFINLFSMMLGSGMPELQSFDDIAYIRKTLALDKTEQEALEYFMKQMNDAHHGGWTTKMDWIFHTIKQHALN

The target in series [10] is Serine/threonine-protein kinase Sgk1 (Homo sapiens) (UniProt O00141). Nature of the series: Binding affinity to wild-type human partial length SGK (I60 to L431 residues) expressed in mammalian expression system assessed as remaining unbound target protein level at 1000 nM by Kinomescan method relative to control.
The target in series [11] is Receptor-interacting serine/threonine-protein kinase 2 (Homo sapiens) (UniProt O43353). Nature of the series: Binding affinity to wild-type human partial length RIPK2 (M1 to K310 residues) expressed in bacterial expression system assessed as remaining unbound target protein level at 1000 nM by Kinomescan method relative to control.
Series [12] in a line: AUC (0 to infinity) in Sprague-Dawley rat at 20 mg/kg, po by LC-MS/MS analysis. Type of series: ADME, organism-based. Set-up: dose 20 mg/kg, route oral, time infinity. The note with it: in vivo. In a few lines: as §3
The test system of series [13] is MV4-11. The experiment in a line: Antitumor activity against human MV4-11 cells xenografted in nu/nu mouse assessed as tumor growth inhibition at 10 mg/kg, po administered via gavage for 21 days measured on day 21 post last dose. The series is classed as functional, organism-based. In a few lines: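 Female nu/nu mice, five weeks old, implanted subcutaneously in the right flank with 5 million MV4-11 cells in PBS/Matrigel 1:1. Daily oral gavage in 0.5% methylcellulose/0.4% Tween80 started at tumor volume 200–400 mm³, 10, 20 or 30 mg/kg/day or vehicle, 5 mice per group. Tumor volume (W²×L)/2 and body weight measured daily; mean ± SEM.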

Series [14] deals with Cyclin-dependent kinase-like 3 (Homo sapiens) (UniProt Q8IVW4). Nature of the series: Binding affinity to wild-type human partial length CDKL3 (M1 to D327 residues) expressed in bacterial expression system assessed as remaining unbound target protein level at 1000 nM by Kinomescan method relative to control.
Cyclin-dependent kinase-like 3 (Homo sapiens), sequence (Q8IVW4 whole entry, looked up, the tested form may be a part): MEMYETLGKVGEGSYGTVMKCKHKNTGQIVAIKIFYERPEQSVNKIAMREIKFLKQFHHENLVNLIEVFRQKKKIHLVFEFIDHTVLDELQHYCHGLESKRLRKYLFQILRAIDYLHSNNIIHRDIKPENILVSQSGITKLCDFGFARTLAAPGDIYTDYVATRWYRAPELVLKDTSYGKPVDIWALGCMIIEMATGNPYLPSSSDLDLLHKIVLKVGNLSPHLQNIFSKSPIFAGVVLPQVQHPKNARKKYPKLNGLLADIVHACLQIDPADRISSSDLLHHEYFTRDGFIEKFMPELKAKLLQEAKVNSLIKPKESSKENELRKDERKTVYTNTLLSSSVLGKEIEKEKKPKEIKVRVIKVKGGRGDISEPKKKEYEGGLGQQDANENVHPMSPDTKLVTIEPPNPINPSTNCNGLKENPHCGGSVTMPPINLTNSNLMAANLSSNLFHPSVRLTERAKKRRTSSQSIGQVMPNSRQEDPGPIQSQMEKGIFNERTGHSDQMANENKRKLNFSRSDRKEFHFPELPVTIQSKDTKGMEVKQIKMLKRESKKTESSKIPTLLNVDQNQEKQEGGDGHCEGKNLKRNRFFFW
In series [15] the target is Wee1-like protein kinase (Homo sapiens) (UniProt P30291). The experiment in a line: Binding affinity to wild-type human partial length WEE1 (M291 to K575 residues) expressed in bacterial expression system assessed as remaining unbound target protein level at 1000 nM by Kinomescan method relative to control.
The target in series [16] is Serine/threonine-protein kinase Chk1 (Homo sapiens) (UniProt O14757). Nature of the series: Binding affinity to wild-type human partial length CHEK1 (M1 to G289 residues) expressed in bacterial expression system assessed as remaining unbound target protein level at 1000 nM by Kinomescan method relative to control. The method, boiled down:
as §1

Series [17] has as its target Serine/threonine-protein kinase mTOR (Homo sapiens) (UniProt P42345). Nature of the series: Binding affinity to wild-type human partial length MTOR (L1382 to W2549 residues) expressed in mammalian expression system assessed as remaining unbound target protein level at 1000 nM by Kinomescan method relative to control.
Series [18] deals with Cyclin-dependent kinase-like 5 (Homo sapiens) (UniProt O76039). Nature of the series: Binding affinity to wild-type human partial length CDKL5 (M1 to S337 residues) expressed in mammalian expression system assessed as remaining unbound target protein level at 1000 nM by Kinomescan method relative to control. In a few lines:
as §1

The target of series [19] is Tyrosine-protein kinase SYK (Homo sapiens) (UniProt P43405). Nature of the series: Binding affinity to wild-type human partial length SYK (D354 to N635 residues) expressed in bacterial expression system assessed as remaining unbound target protein level at 1000 nM by Kinomescan method relative to control.
Series [20] addresses Casein kinase II subunit alpha (Homo sapiens) (UniProt P68400). Nature of the series: Binding affinity to wild-type human full length CSNK2A1 (M1 to Q391 residues) expressed in mammalian expression system assessed as remaining unbound target protein level at 1000 nM by Kinomescan method relative to control. In a few lines: as §2

Serine/threonine-protein kinase PAK 2 (Homo sapiens), sequence (Q13177 whole entry, the tested form may be a part): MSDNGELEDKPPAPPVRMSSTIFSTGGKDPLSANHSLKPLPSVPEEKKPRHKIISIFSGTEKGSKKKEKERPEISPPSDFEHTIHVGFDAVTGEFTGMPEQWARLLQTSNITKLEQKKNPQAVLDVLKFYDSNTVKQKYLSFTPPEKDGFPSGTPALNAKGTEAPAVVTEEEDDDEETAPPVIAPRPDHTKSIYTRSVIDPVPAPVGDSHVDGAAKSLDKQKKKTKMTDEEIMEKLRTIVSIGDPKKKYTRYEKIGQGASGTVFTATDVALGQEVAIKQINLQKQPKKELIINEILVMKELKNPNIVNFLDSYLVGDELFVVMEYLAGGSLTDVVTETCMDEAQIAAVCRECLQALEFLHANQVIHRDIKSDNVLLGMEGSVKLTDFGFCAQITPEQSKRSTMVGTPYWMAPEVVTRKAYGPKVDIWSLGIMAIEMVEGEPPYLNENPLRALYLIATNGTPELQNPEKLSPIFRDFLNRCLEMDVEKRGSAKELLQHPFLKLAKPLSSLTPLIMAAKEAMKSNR
Cyclin-dependent kinase-like 5 (Homo sapiens), sequence (O76039 whole entry, the tested form may be a part): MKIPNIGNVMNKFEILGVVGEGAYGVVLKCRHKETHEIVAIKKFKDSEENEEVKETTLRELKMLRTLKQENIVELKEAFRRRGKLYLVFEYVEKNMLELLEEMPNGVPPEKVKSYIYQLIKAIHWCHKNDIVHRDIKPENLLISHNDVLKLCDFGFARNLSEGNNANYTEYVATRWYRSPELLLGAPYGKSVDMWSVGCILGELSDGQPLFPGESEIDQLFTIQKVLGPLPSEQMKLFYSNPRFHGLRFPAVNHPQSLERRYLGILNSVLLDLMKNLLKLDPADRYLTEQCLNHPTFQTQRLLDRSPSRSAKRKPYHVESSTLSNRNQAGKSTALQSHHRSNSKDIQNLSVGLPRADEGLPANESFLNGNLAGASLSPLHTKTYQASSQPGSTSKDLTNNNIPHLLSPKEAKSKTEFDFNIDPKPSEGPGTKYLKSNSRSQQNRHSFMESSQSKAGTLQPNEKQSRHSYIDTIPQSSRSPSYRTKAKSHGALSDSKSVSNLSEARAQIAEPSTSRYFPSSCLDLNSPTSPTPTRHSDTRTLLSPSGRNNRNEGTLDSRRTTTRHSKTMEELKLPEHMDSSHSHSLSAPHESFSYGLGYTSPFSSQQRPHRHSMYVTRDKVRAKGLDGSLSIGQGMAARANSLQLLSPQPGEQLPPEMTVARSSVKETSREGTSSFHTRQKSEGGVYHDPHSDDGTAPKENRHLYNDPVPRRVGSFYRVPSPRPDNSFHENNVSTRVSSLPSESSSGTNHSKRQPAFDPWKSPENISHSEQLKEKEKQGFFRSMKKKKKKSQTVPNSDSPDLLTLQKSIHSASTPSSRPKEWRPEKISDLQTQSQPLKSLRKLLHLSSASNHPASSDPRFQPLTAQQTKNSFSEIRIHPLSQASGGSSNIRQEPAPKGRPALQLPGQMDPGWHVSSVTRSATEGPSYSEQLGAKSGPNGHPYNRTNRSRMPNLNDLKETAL

For the compound `COCCN[C@H]1CC[C@H](Nc2cc(-c3csc(NCC4(C#N)CCOCC4)n3)c(Cl)cn2)CC1`, the Activity in series [1] was 94%; in [2] it was 94%; in series [3], 85%; in series [4] it was 91%; in series [6], 93%; in [7], 1.8%. Also, the Activity was determined as 99% in series [8]; 100% in series [9]; 70% in series [10]; 96% in series [11]; 83% in series [14]; 94% in series [15]. The Activity was 91% in series [16]; 90% in [17]; 21% in series [18]; 93% in series [19]; 81% in [20]. Further, the AUC in [5] is 3121.69 ng·h/mL. This compound also gave an AUC(0-inf) in [12] of 1990 ng·h/mL. Further, the TGI result in series [13] is “inactive”.
